Experimental data published in ChEMBL document CHEMBL4715745, “Synthesis and biological evaluation of novel FK228 analogues as potential isoform selective HDAC inhibitors” (Eur J Med Chem, 2016).
pIC50: −log10 of the molar value.

Key:
MKN-1 = test: Growth inhibition of human MKN-1 cells measured after 48 hrs by sulforhodamine B assay; assay type: functional
Summary of the method: (§1)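 Panel of 39 human cancer cell lines tested at the Japanese Foundation for Cancer Research. Five concentrations per compound, spanning 10⁻¹¹–10⁻⁷ M, 10⁻¹⁰–10⁻⁶ M or 10⁻⁸–10⁻⁴ M, were used to build dose-response curves. GI₅₀ is the concentration giving 50% growth inhibition relative to control.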

SNB-78 = test: Growth inhibition of human SNB-78 cells measured after 48 hrs by sulforhodamine B assay; assay type: functional; summary of the method: as §1
U-251 = test: Growth inhibition of human U-251 cells measured after 48 hrs by sulforhodamine B assay; assay type: functional; summary of the method: as §1
[1] = target: T1, Protein deacetylase HDAC6 (Mus musculus, UniProt Q9Z2V5); test: Inhibition of mouse HDAC6 expressed in 293T cells using Ac-KGLGK(Ac)-MCA as substrate incubated for 30 mins in presence of 0.1 mM DTT by fluorescence plate reader assay; design: species or system HEK293T
T1 sequence (Q9Z2V5 whole entry): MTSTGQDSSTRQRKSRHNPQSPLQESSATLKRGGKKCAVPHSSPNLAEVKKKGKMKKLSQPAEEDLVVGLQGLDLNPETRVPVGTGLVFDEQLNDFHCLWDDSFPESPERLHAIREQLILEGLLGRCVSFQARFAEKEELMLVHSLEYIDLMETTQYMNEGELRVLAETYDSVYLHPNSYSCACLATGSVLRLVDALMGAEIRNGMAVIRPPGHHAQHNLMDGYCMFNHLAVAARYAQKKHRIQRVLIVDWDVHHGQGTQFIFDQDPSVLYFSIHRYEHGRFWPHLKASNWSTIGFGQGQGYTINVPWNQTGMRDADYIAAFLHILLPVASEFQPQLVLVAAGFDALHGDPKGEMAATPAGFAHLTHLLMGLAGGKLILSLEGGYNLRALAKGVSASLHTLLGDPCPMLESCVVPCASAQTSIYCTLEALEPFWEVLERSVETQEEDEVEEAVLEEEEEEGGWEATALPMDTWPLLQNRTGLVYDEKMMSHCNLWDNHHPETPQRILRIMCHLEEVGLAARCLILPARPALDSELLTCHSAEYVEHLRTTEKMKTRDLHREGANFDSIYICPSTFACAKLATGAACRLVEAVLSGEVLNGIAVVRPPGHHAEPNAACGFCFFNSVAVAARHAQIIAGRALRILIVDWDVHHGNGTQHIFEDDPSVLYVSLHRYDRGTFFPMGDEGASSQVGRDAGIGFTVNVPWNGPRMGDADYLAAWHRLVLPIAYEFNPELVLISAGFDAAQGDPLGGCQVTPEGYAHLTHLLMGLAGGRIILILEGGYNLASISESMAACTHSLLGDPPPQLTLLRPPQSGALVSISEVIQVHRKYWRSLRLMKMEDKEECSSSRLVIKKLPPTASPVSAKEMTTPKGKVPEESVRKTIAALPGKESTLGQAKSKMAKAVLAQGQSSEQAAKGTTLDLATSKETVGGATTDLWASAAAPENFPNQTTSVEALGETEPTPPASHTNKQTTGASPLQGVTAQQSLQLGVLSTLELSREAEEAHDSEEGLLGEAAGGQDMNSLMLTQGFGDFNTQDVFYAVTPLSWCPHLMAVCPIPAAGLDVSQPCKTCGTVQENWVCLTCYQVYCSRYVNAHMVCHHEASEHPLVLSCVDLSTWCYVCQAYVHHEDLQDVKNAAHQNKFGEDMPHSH
Summary of the method: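 HDAC enzyme assay run in the presence of 0.1 mM dithiothreitol (DTT); IC₅₀ determined.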

DMS-273 = test: Growth inhibition of human DMS-273 cells measured after 48 hrs by sulforhodamine B assay; assay type: functional; summary of the method: as §1
SF-268 = test: Growth inhibition of human SF-268 cells measured after 48 hrs by sulforhodamine B assay; assay type: functional; summary of the method: as §1
ACHN = test: Growth inhibition of human ACHN cells measured after 48 hrs by sulforhodamine B assay; assay type: functional; summary of the method: as §1
[2] = Growth inhibition of human HBC4 cells measured after 48 hrs by sulforhodamine B assay; assay type: functional; summary of the method: as §1
KM12 = test: Growth inhibition of human KM12 cells measured after 48 hrs by sulforhodamine B assay; assay type: functional; summary of the method: as §1
MKN-45 = test: Growth inhibition of human MKN-45 cells measured after 48 hrs by sulforhodamine B assay; assay type: functional; summary of the method: as §1
DMS-114 = test: Growth inhibition of human DMS-114 cells measured after 48 hrs by sulforhodamine B assay; assay type: functional; summary of the method: as §1
OVCAR-4 = test: Growth inhibition of human OVCAR-4 cells measured after 48 hrs by sulforhodamine B assay; assay type: functional; summary of the method: as §1
[3] = Growth inhibition of human HBC5 cells measured after 48 hrs by sulforhodamine B assay; assay type: functional; summary of the method: as §1
OVCAR-3 = test: Growth inhibition of human OVCAR-3 cells measured after 48 hrs by sulforhodamine B assay; assay type: functional; summary of the method: as §1
[4] = Selectivity index, ratio of IC50 for mouse HDAC6 expressed in 293T cells to IC50 for human HDAC1 expressed in 293T cells using Ac-KGLGK(Ac)-MCA as substrate incubated for 30 mins in presence of 0.1 mM DTT by fluorescence plate reader assay; conditions: 0.5 h
Summary of the method: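 Ratio of HDAC6 IC₅₀ to HDAC1 IC₅₀, taken as selectivity for class I HDAC1 over class II HDAC6. Both enzyme assays were run in the presence of 0.1 mM DTT.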

LOX IMVI = test: Growth inhibition of human LOX IMVI cells measured after 48 hrs by sulforhodamine B assay; assay type: functional; summary of the method: as §1
DU-145 = test: Growth inhibition of human DU-145 cells measured after 48 hrs by sulforhodamine B assay; assay type: functional; summary of the method: as §1
RXF 631 = test: Growth inhibition of human RXF 631 cells measured after 48 hrs by sulforhodamine B assay; assay type: functional; summary of the method: as §1
[5] = Growth inhibition of human BSY1 cells measured after 48 hrs by sulforhodamine B assay; assay type: functional; conditions: BSY-1; summary of the method: as §1
OVCAR-8 = test: Growth inhibition of human OVCAR-8 cells measured after 48 hrs by sulforhodamine B assay; assay type: functional; summary of the method: as §1
MCF7 = test: Growth inhibition of human MCF7 cells measured after 48 hrs by sulforhodamine B assay; assay type: functional; summary of the method: as §1
HCC 2998 = test: Growth inhibition of human HCC 2998 cells measured after 48 hrs by sulforhodamine B assay; assay type: functional; summary of the method: as §1
MKN-28 = test: Growth inhibition of human MKN-28 cells measured after 48 hrs by sulforhodamine B assay; assay type: functional; summary of the method: as §1
SNB-75 = test: Growth inhibition of human SNB-75 cells measured after 48 hrs by sulforhodamine B assay; assay type: functional; summary of the method: as §1
SK-OV-3 = test: Growth inhibition of human SK-OV-3 cells measured after 48 hrs by sulforhodamine B assay; assay type: functional; summary of the method: as §1
NCI-H23 = test: Growth inhibition of human NCI-H23 cells measured after 48 hrs by sulforhodamine B assay; assay type: functional; summary of the method: as §1
HCT-116 = test: Growth inhibition of human HCT-116 cells measured after 48 hrs by sulforhodamine B assay; assay type: functional; summary of the method: as §1
SF-539 = test: Growth inhibition of human SF-539 cells measured after 48 hrs by sulforhodamine B assay; assay type: functional; summary of the method: as §1
MDA-MB-231 = test: Growth inhibition of human MDA-MB-231 cells measured after 48 hrs by sulforhodamine B assay; assay type: functional; summary of the method: as §1
Histone deacetylase 1 = Histone deacetylase 1 (Homo sapiens, UniProt Q13547); test: Inhibition of human HDAC1 expressed in 293T cells using Ac-KGLGK(Ac)-MCA as substrate incubated for 30 mins in presence of 0.1 mM DTT by fluorescence plate reader assay; design: species or system HEK293T
MKN-74 = test: Growth inhibition of human MKN-74 cells measured after 48 hrs by sulforhodamine B assay; assay type: functional; summary of the method: as §1
NCI-H522 = test: Growth inhibition of human NCI-H522 cells measured after 48 hrs by sulforhodamine B assay; assay type: functional; summary of the method: as §1
HCT-15 = test: Growth inhibition of human HCT-15 cells measured after 48 hrs by sulforhodamine B assay; assay type: functional; summary of the method: as §1
NCI-H226 = test: Growth inhibition of human NCI-H226 cells measured after 48 hrs by sulforhodamine B assay; assay type: functional; summary of the method: as §1
NCI-H460 = test: Growth inhibition of human NCI-H460 cells measured after 48 hrs by sulforhodamine B assay; assay type: functional; summary of the method: as §1
HT-29 = test: Growth inhibition of human HT-29 cells measured after 48 hrs by sulforhodamine B assay; assay type: functional; summary of the method: as §1
PC-3 = test: Growth inhibition of human PC-3 cells measured after 48 hrs by sulforhodamine B assay; assay type: functional; summary of the method: as §1
SF-295 = test: Growth inhibition of human SF-295 cells measured after 48 hrs by sulforhodamine B assay; assay type: functional; summary of the method: as §1
St-4 = test: Growth inhibition of human St-4 cells measured after 48 hrs by sulforhodamine B assay; assay type: functional; summary of the method: as §1
MKN-7 = test: Growth inhibition of human MKN-7 cells measured after 48 hrs by sulforhodamine B assay; assay type: functional; summary of the method: as §1
A549 = test: Growth inhibition of human A549 cells measured after 48 hrs by sulforhodamine B assay; assay type: functional; summary of the method: as §1
OVCAR-5 = test: Growth inhibition of human OVCAR-5 cells measured after 48 hrs by sulforhodamine B assay; assay type: functional; summary of the method: as §1

Sequence of Histone deacetylase 1 (Q13547 whole entry): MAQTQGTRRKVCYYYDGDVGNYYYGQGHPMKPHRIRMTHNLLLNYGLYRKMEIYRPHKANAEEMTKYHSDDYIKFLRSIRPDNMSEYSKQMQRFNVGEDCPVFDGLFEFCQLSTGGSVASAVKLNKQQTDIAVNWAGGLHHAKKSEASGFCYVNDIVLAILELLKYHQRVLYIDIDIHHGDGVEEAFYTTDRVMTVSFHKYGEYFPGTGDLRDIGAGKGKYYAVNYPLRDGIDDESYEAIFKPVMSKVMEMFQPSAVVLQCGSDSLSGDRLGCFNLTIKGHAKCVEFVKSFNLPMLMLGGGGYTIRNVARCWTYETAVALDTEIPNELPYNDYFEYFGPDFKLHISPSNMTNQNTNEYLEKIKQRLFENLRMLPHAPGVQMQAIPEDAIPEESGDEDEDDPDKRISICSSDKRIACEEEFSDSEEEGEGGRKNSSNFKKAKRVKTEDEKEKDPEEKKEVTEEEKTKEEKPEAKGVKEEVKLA

CC(C)[C@H]1NC(=O)C[C@H]2/C=C/CCSSC[C@@H](NC1=O)C(=O)N[C@@H](Cc1ccccc1)C(=O)NCC(=O)O2
GI50 (MKN-1): 290 nM | GI50 (SNB-78): 540 nM | GI50 (U-251): 1500 nM | pIC50 [1]: 6.45 | GI50 (DMS-273): 1500 nM | GI50 (SF-268): 220 nM | GI50 (ACHN): 11000 nM | GI50 [2]: 690 nM | GI50 (KM12): 740 nM | GI50 (MKN-45): 1800 nM | GI50 (DMS-114): 620 nM | GI50 (OVCAR-4): 1900 nM | GI50 [3]: 1900 nM | GI50 (OVCAR-3): 1100 nM | Ratio IC50 [4]: 9 | GI50 (LOX IMVI): 160 nM | GI50 (DU-145): 590 nM | GI50 (RXF 631): 1800 nM | GI50 [5]: 1300 nM | GI50 (OVCAR-8): 1400 nM | GI50 (MCF7): 1900 nM | GI50 (HCC 2998): 1100 nM | GI50 (MKN-28): 2100 nM | GI50 (SNB-75): 1300 nM | GI50 (SK-OV-3): 1200 nM | GI50 (NCI-H23): 1100 nM | GI50 (HCT-116): 250 nM | GI50 (SF-539): 860 nM | GI50 (MDA-MB-231): 1200 nM | pIC50 (Histone deacetylase 1): 7.39 | GI50 (MKN-74): 500 nM | GI50 (NCI-H522): 200 nM | GI50 (HCT-15): 26000 nM | GI50 (NCI-H226): 1200 nM | GI50 (NCI-H460): 1100 nM | GI50 (HT-29): 570 nM | GI50 (PC-3): 1100 nM | GI50 (SF-295): 1800 nM | GI50 (St-4): 2000 nM | GI50 (MKN-7): 1900 nM | GI50 (A549): 880 nM | GI50 (OVCAR-5): 1400 nM

CC(C)C[C@H]1NC(=O)[C@H]2CSSCC/C=C/[C@H](CC(=O)N[C@H](C(C)C)C(=O)N2)OC(=O)CNC1=O
GI50 (MKN-1): 21 nM | GI50 (SNB-78): 30 nM | GI50 (U-251): 10 nM | pIC50 [1]: 5.07 | GI50 (DMS-273): 74 nM | GI50 (SF-268): 11 nM | GI50 (ACHN): 200 nM | GI50 [2]: 70 nM | GI50 (KM12): 33 nM | GI50 (MKN-45): 240 nM | GI50 (DMS-114): 36 nM | GI50 (OVCAR-4): 87 nM | GI50 [3]: 270 nM | GI50 (OVCAR-3): 40 nM | Ratio IC50 [4]: 8804 | GI50 (LOX IMVI): 23 nM | GI50 (DU-145): 37 nM | GI50 (RXF 631): 68 nM | GI50 [5]: 69 nM | GI50 (OVCAR-8): 42 nM | GI50 (MCF7): 52 nM | GI50 (HCC 2998): 27 nM | GI50 (MKN-28): 270 nM | GI50 (SNB-75): 43 nM | GI50 (SK-OV-3): 23 nM | GI50 (NCI-H23): 39 nM | GI50 (HCT-116): 22 nM | GI50 (SF-539): 57 nM | GI50 (MDA-MB-231): 39 nM | pIC50 (Histone deacetylase 1): 9.02 | GI50 (MKN-74): 44 nM | GI50 (NCI-H522): 10 nM | GI50 (HCT-15): 590 nM | GI50 (NCI-H226): 59 nM | GI50 (NCI-H460): 39 nM | GI50 (HT-29): 33 nM | GI50 (PC-3): 69 nM | GI50 (SF-295): 1100 nM | GI50 (St-4): 230 nM | GI50 (MKN-7): 280 nM | GI50 (A549): 23 nM | GI50 (OVCAR-5): 31 nM
